# PLCg1 inh = PLC-gamma1 (human) inhibition, primary screen; purified PLC-gamma1, fluorogenic substrate, fluorescence; inhibition, % at 12.2 µM; actives 0.84% (n = 370,000); AID 720700; in the data active = inhibition above about 9.5%
# PLC-beta3 inh = blocks human PLC-beta3 enzyme activity | Purified PLC-beta3, fluorogenic substrate, fluorescence | inhibition, % at 12.2 µM | actives 0.18% (n = 370,000) | AID 720704;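 also: 0% = median of compound wells on plate and 100% = full blocker control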
# Rpn11 inh = inhibitors of human proteasome Rpn11. O00487. human 26S proteasome, Ub4-pepOG fluorescence polarization; 20S core pre-blocked with epoxomicin. inhibition, % at 20 µM. actives 0.59% (n = 360,000). AID 588493;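 active = inhibition at 20 µM, scaled to each plate's controls, above about 33%, limit read from the data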
# UCH37 inh = blocks the human deubiquitinase UCH37. actives 0.33% (n = 330,000). inhibition, % (concentration not given with the values). purified proteasome/UCH37, Ub-AMC cleavage fluorescence. Q9Y5K5. AID 588478;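 active = mean inhibition over replicate wells above about 20%, limit read from the data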;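 also: 0% = compound-free wells with enzyme and 100% = wells lacking proteasome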
#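 Material: Human UCH37 enzyme supplied as purified proteasome complex | Schedule: 30 min compound-proteasome preincubation then 25 min substrate reaction, room temperature | Detection: AMC fluorescence from Ub-AMC cleavage, excitation 355 nm, emission 460 nm | Benchmarks: Wells without proteasome as full block, compound-free enzyme plus substrate as uninhibited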
# PLCgamma1 ctr = PLC-gamma1 inhibition, counter-screen for PLC-beta3 hits. shares compounds with PLCg1 inh. purified PLC-gamma1, fluorogenic substrate, fluorescence. inhibition, % at 12.3 µM. actives 3.1% (n = 3,300). AID 743258; in the data active = inhibition above about 9.5%
# PLCbeta3 conf = human PLC-beta3 inhibition, confirmation; shares compounds with PLCg1 inh; purified PLC-beta3, fluorogenic substrate fluorescence; inhibition, % at 12.3 µM; actives 1% (n = 3,300)
# * = called active by the depositor; · = no result shown; ! = repeats disagree. Only some compounds are listed: those with a hit (about 1.7% of all), similar ones and a draw of the others. Rule as the data show it, unless noted: active = inhibition above about 11%; inactive = the rest.
SMILES,PLCg1 inh,PLC-beta3 inh,Rpn11 inh,UCH37 inh,PLCgamma1 ctr,PLCbeta3 conf
CCOC(=O)Cc1csc(NC(=O)c2ccc(C)cc2)n1,-1.8,4.2,-6.5,3.7,·,·
COc1ccccc1NS(=O)(=O)c1ccc(OC)c([N+](=O)[O-])c1,2.9,2.0,0.9,3.1,·,·
Cc1ccc(-c2nn(CC(=O)N3CCOCC3)c(=O)c3ccccc23)cc1S(=O)(=O)N(C)C,10.4*,-1.7,-4.8,-0.3,-1.7,-2.8
COc1cccc(Oc2ccc(S(=O)(=O)N3CCCC3)cc2[N+](=O)[O-])c1,9.6*,-2.7,-5.2,·,2.3,0.6
CCN(CC)CC(O)Cn1c2ccccc2c2ccccc21 (stereo not drawn),11.6*,7.5,0.8,7.2,-8.9,-4.1
Nc1[nH]c(=O)nc2snnc12,9.6*,10.0,1.5,·,-4.2,-4.1
COc1ccc(C2c3c(-c4ccccc4)n[nH]c3C(=O)N2c2ccc(C(=O)O)cc2)cc1 (stereo not drawn),10.5*,6.4,2.7,1.1,-3.6,-4.8
CCCn1c(=O)c(C(=O)NN=Cc2ccccc2F)c(O)c2ccccc21,·,·,·,0.9,·,·
Cc1c(C(=O)NCc2cccnc2)sc2ncn(CC(=O)N3CCCCC3C)c(=O)c12 (stereo not drawn),10.6*,2.5,-0.2,0.0,-5.9,-4.5
S=c1[nH]nc(COc2ccccc2)n1N=Cc1ccco1,·,·,·,2.1,·,·
CC1CCN(C(=O)CSc2ccc(-c3cccc([N+](=O)[O-])c3)nn2)CC1,3.1,-2.9,12.2,4.7,·,·
Cn1c(=O)c2c(ncn2CCC(=O)N/N=C/c2ccccc2)n(C)c1=O,10.8*,10.8*,-3.3,·,-4.8,-0.8
CCOC(=O)Cn1nnc(-c2ccccc2)n1,2.9,13.6*,-1.5,2.4,-2.4,2.2
COC(=O)[C@@H]1CCCN1C(=O)[C@@H](NC(=O)OC(C)(C)C)C(C)C,8.4,14.1*,1.4,2.4,-3.9,1.3
COCCCNC(=O)c1ccc(CS(=O)(=O)Cc2cccc(C)c2)o1,0.7,2.1,3.2,2.6,·,·
c1ccc(CN2CCN(C(c3ccccc3)c3ccccc3)CC2)cc1,10.7*,1.2,-6.7,1.3,-5.4,2.1
CCOc1cccc(C=NNC(=O)C2CCCC2)c1O,·,·,·,-2.3,·,·
Cc1nc([N+](=O)[O-])cn1CCCCN1C(=O)c2ccccc2C1=O,10.5*,1.1,-1.0,2.9,-0.2,-2.1
CCCCc1nc2ccccc2c(=O)n1NC(=O)c1c(O)c2c(n(CC(C)C)c1=O)CCCC2,12.5*,-0.5,18.7,-4.8,-2.9,-2.9
CCn1c(N=Cc2ccccc2O)nc2ccccc21,·,·,·,2.1,·,·
CC(=O)Nc1ccc(/C=N/NC(=S)NC(C)C)cc1,11.9*,3.0,-6.5,·,-6.1,1.4
COc1ccc(CCNC(=O)CSc2ncn[nH]2)cc1,10.4*,0.5,-4.2,3.4,-5.8,-12.0
CC(CC(=O)Nc1ccc(C)c(Cl)c1)=NNC(=O)Cc1cnc(N)s1,·,·,·,-0.5,·,·
CCCC(C)C(=O)Nc1cc([N+](=O)[O-])ccc1F (stereo not drawn),9.7*,4.4,-2.6,1.1,1.7,-0.2
CSc1nsc(/C=C/Nc2cccc(Cl)c2)c1C#N,-34.8,-33.6,33.1,-4.1,·,·
SMILES,PLCg1 inh,PLC-beta3 inh,Rpn11 inh,UCH37 inh,PLCgamma1 ctr,PLCbeta3 conf
Cc1ccc(N2CCN(N=CC3=C(N4CCOCC4)/C(=C\c4ccccc4)CC3)CC2)cc1,·,·,·,-3.1,·,·
Nc1cc([N+](=O)[O-])ccc1O,2.0,-1.2,-1.9,13.9,·,·
CN(N=Cc1cc(Br)cc(Br)c1O)c1ccccc1,·,·,·,6.0,·,·
O=C(/C=C/Nc1ccc(F)cc1F)c1ccc(Br)cc1,12.0*,1.2,-6.4,-2.8,-67.4,-59.8
O=C(NC=NOCc1cccc(C(F)(F)F)c1)N1OC[C@@H]2COc3ccc4ccccc4c3[C@@H]21,·,·,·,5.6,·,·
O=C(Cc1ccc(Cl)cc1)NC1CCCN(Cc2ccccc2F)C1 (stereo not drawn),11.8*,-2.3,1.6,-1.0,-3.3,2.1
COC(=O)NN=Cc1ccccc1OC/C=C/c1ccccc1,·,·,·,1.3,·,·
CC(=Nc1ccc(C)cc1)c1sc2ccccc2c1O,-56.2,-58.4,28.5,3.7,·,·
O=S1(=O)CCN(CCc2ccccc2)CC1,5.8,12.1*,-0.3,·,-8.3,-12.0
CC(/C=C/c1ccccc1)=NNC(=O)CNC(=O)c1ccc2c(c1)OCO2,·,·,·,-2.0,·,·
Cc1ccc(C(=O)Nc2cccc(-c3cnc4ccccc4n3)c2)cc1,-0.4,0.3,-3.7,2.4,·,·
COc1ccc(CC(=O)ON=C(N)c2ccc(Br)cc2)cc1OC,·,·,·,0.4,·,·
CC(=NNS(=O)(=O)c1ccc(C)cc1)c1cccc(NC(=O)c2cccc(Cl)c2)c1,·,·,·,1.6,·,·
N#Cc1cc([N+](=O)[O-])ccc1Oc1cccc(C=NNC(=O)c2ccc(Cl)cc2)c1,·,·,·,2.8,·,·
NS(=O)(=O)c1ccc(NC(=S)NC(=O)C2CCCCC2)cc1,11.5*,7.5,3.8,-1.2,-4.5,-4.5
Cc1noc(C)c1-c1nnc(-c2ccc(C(F)(F)F)cc2)o1,10.2*,1.0,-4.5,0.8,4.8,2.0
Cc1[nH]c2ccccc2c1/C=N/Nc1nncn1N,9.9*,6.2,-0.7,·,-10.9,-5.1
CCN(CC)CCCn1c2c(c(SCC(=O)Nc3cc(C)cc(C)c3)nc1=O)CCC2,13.0*,0.3,1.7,·,0.7,-5.5
C[N+](C)=C1SCC(C)(C=NO)S1 (stereo not drawn),·,·,·,0.5,·,·
Cc1cc(C)c(S(=O)(=O)N2CCCc3ccccc32)c(C)c1,-0.2,-3.9,6.0,1.1,·,·
COc1ccc2cc1Oc1ccc(cc1)CC1c3c(cc(OC)c4c3Oc3cc5c(cc3O4)CCNC5C2)CCN1C (stereo not drawn),·,·,5.1,1.3,·,·
O=C(CNC(=O)c1cccc(Br)c1)NN=Cc1cccnc1,·,·,·,-0.1,·,·
CCCCCCOC(=O)c1ccc(N)cc1,-0.9,-6.9,2.8,-3.8,·,·
Cc1ccccc1C(=O)NN=Cc1ccc(OCC(=O)N2CCCCC2)cc1,·,·,·,1.5,·,·
CN1C2CCC1/C(=C\c1ccc(F)cc1)C(=O)/C2=C/c1ccc(F)cc1,-4.8,0.9,1.7,1.0,·,·
COc1cc(OC)c(S(=O)(=O)Nc2ccccc2NC(=O)CN2CCOCC2)cc1NC(C)=O,14.6*,2.1,-0.3,1.2,-5.8,-3.9
Cc1nc(SCC(=O)Nc2cc(S(=O)(=O)N3CCOCC3)ccc2Cl)nc(C)c1C,11.0*,-1.1,-12.4,1.6,-2.7,0.8
Nc1nnnn1N=Cc1ccccc1OCc1ccccc1,·,·,·,-2.7,·,·
CC(=NNC(=O)c1ccccc1)c1cc2cc([N+](=O)[O-])ccc2oc1=O,·,·,·,5.3,·,·

# Compound activity (PubChem BioAssay)
